High-throughput results as filed in PubChem.
Shown are actives, neighbours in structure and some others; about 5.5% of the full set was active somewhere.
Cl transport mod: KCC2 (human) Cl- transport modulation. Q9H2X9. KCC2 cells, thallium flux FluoZin-2 fluorescence. B-score of Tl+ flux slope (higher = more flux/activation; lower = inhibition) at 10 µM. actives 2.2% (n = 190,000);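 active = thallium flux slope and its plate-corrected score both differing from the plate sample mean at a set confidence after two filtering rounds, in either direction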;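 note: slope of fluorescence scaled to starting intensity during 10 to 20 s after thallium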
HSV replic up: HSV replication enhancement | maximum fold increase | AID 1956 | HSV replication augmentation in cells, fold increase | actives 0.005% (n = 220,000); in the data active = maximum fold increase above about 1.5; inconclusive = no clear call, values can overlap the other calls; tested in PC3 cells
STAT1 inh: STAT1 signaling inhibition. AID 920. NIH 3T3 STAT1-luciferase reporter, IFN-gamma, luminescence. actives 0.35% (n = 200,000). inhibition, % at 5.5 µM;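 active = inhibition above a set limit, the mean inhibition across all tested compounds plus 3 SD, cut at about 34% in these data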
STAT3 blocker: STAT3 signaling inhibition. actives 0.89% (n = 190,000). U3A cells, IL-6 STAT3-luciferase reporter, luminescence; host cell line lacks STAT1. inhibition, % at 5.5 µM;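 active = inhibition above the mean inhibition across all screened compounds plus 3 SD, cut at about 44% in these data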
STAT3 activator: STAT3 signaling activation | AID 871 | U3A cells, IL-6 STAT3-luciferase reporter, luminescence; 100% = signal with IL-6 EC80 alone | actives 0.91% (n = 190,000) | activation (% of control), % at 5.6 µM;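 active = activation above the screen-wide mean of compound activation plus 3 SD, cut at about 130% in these data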
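Material: STAT3-luciferase reporter U3A cells. Controls: IL-6-treated wells, 100% activation. Read-out: % activation versus median of IL-6-stimulated wells. Probe or stimulus: IL-6 stimulus at 33 ng/mL final. Timing: compound 1 h, then IL-6 6 h at 37 °C. Signal: reporter luminescence signal.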
STAT1 activator: increases IFN-gamma driven STAT1 reporter signal | NIH 3T3 STAT1-luciferase reporter, luminescence; 100% = IFN-gamma alone, no compound | activation (% of control), % at 5.5 µM | actives 2.6% (n = 200,000) | AID 932;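 active = activation above the screen-wide mean activation plus 3 SD, cut at about 130% in these data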
KCC2 sec1: confirmation of human KCC2 transport modulators; shares compounds with Cl transport mod; HEK293-KCC2, thallium flux, FluoZin2 fluorescence; active compounds read high; normalised thallium flux (F/F0 slope) at 10 µM; actives 15% (n = 3,700);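 active = thallium flux slope above the same plate's solvent-only control mean plus 3 SD; inconclusive = the two replicate wells disagree; inactive = no significant difference from solvent-only control wells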
KCC2 bumet counter: thallium flux despite bumetanide block in KCC2 cells, secondary assay 3; shares compounds with Cl transport mod; HEK293-KCC2 + bumetanide/ouabain, thallium flux FluoZin2; active compounds read high; normalized thallium flux at 10 µM; actives 49% (n = 3,700);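 active = thallium entry rate above the same plate's blocked-transporter control wells by more than 3 SD; inconclusive = the two repeat wells disagree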;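 note: raw slope of fluorescence over initial fluorescence between 10 and 20 s after thallium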
KCC2 secondary2: KCC2 (human) modulation, second secondary assay; shares compounds with Cl transport mod; HEK293-KCC2, thallium flux FluoZin2 fluorescence; actives lie on both sides; F/F0 rise rate, 10–20 s post-thallium; normalized thallium flux at 10 µM; actives 23% (n = 3,700); AID 1715;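 active = thallium flux slope more than 3 SD above or below the plate's solvent-only control mean, mostly below; inconclusive = the two repeat wells disagreed; inactive = no significant shift from solvent-only controls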
HEK293 Tl flux: parental HEK flux effect, counter-screen | shares compounds with Cl transport mod | actives 46% (n = 3,700) | thallium flux rate (normalised fluorescence) at 10 µM | HEK293 parental cells, thallium flux FluoZin2, ouabain; baseline-ratio fluorescence slope, 10–20 s after thallium;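 active = thallium flux rate significantly above the same plate's solvent-only control wells, beyond their mean plus 3 SD; inconclusive = the two replicate wells gave conflicting results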
KCC2 ouabain: confirmation of human KCC2 modulators with ouabain. shares compounds with Cl transport mod. HEK293-KCC2, thallium flux FluoZin2 fluorescence; bidirectional: low = inhibitor, high = activator. raw Tl+ flux slope (below DMSO = inhibition, above = activation) at 10 µM. actives 48% (n = 3,700);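 active = thallium flux slope beyond 3 SD from same-plate DMSO control mean in most replicates, usually higher, sometimes lower; inconclusive = repeat tests gave conflicting results; inactive = no significant difference from controls in most replicates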;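 note: slope of initial-normalized fluorescence between seconds 10 and 20 after thallium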
HEK counter2: counter-screen for KCC2 modulators: effect in parental HEK293 cells | thallium flux slope at 10 µM | shares compounds with Cl transport mod | actives 33% (n = 3,700) | thallium flux FluoZin-2 fluorescence slope;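 active = thallium flux slope above the same plate's solvent-control mean plus 3 SD in both duplicate wells; inconclusive = duplicate wells that disagreed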;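 note: run without ouabain in cells lacking the KCC2 cotransporter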
Hits are given with their value; . = inactive; ? = inconclusive; / = no result shown.

SMILES	Cl transport mod	HSV replic up	STAT1 inh	STAT3 blocker	STAT3 activator	STAT1 activator	KCC2 sec1	KCC2 bumet counter	KCC2 secondary2	HEK293 Tl flux	KCC2 ouabain	HEK counter2
Cc1ccc(S(=O)(=O)NCC(=O)NCc2ccncc2)cc1	.	.	.	.	.	.	/	/	/	/	/	/
O=C(C1CCN(S(=O)(=O)c2cccs2)CC1)N1CCc2ccccc2C1	-4.11	.	.	.	.	.	.	.	0.0236	.	0.0176	.
O=C1CCN(S(=O)(=O)c2ccc(Cl)cc2)N1	.	.	.	.	.	.	/	/	/	/	/	/
Cc1ccc(S(=O)(=O)N(CCC(=O)O)Cc2ccc(Cl)cc2)cc1	/	.	.	.	.	.	.	0.0067	0.022	.	0.013	.
Cc1ccc(C(=O)Nc2onc(C)c2C#N)cc1	.	.	.	.	.	.	/	/	/	/	/	/
O=C(CCCn1c(=O)[nH]c2cc(Cl)ccc2c1=O)NCC1CCCO1 (centres undefined)	8.55	/	.	.	.	.	.	.	.	.	.	?
CCCn1nc([N+](=O)[O-])c(C(C#N)c2nc3ccccc3s2)c(Cl)c1=O (centres undefined)	-6.1	.	.	.	.	.	.	0.0059	?	0.0058	0.011	0.0081
CCOC(=O)C1CCN(c2ncnc3c2cnn3-c2ccc(Cl)cc2)CC1	.	.	.	.	.	.	/	/	/	/	/	/
COc1ccc(OCCCc2c(C)n[nH]c2C)cc1	4.8	/	.	.	.	.	.	.	.	.	.	?
CC(/C=N/n1c(-c2ccco2)n[nH]c1=S)=C\c1ccco1	4.7	.	.	.	.	.	.	0.027	.	0.018	0.028	0.02
O=C(NCC1CCCO1)C1CCCN1C(=O)Nc1ccc(Cl)c(Cl)c1 (centres undefined)	.	.	.	.	.	.	/	/	/	/	/	/
N#Cc1sc(C(N)=O)c(-c2ccccc2)c1-c1ccccc1	5.1	.	/	/	/	/	.	.	.	.	.	.
CC(=O)NCCc1nc2cc(NC(=O)c3cccs3)ccc2n1C	.	.	.	.	.	.	/	/	/	/	/	/
CN(C)S(=O)(=O)c1cccc(NC(=S)NN=C(Cc2ccccc2)Cc2ccccc2)c1	5.9	.	.	.	.	.	.	0.0099	.	0.014	.	0.016
CSc1nc2n(n1)C(c1ccccn1)C1=C(CC(C)(C)CC1=O)N2 (centres undefined)	/	.	.	.	.	.	/	/	/	/	/	/
O=C1/C(=C/c2ccc([N+](=O)[O-])cc2)CCc2ccccc21	.	.	/	/	/	/	/	/	/	/	/	/
Cc1ccc(NC(=O)c2ccc3c(c2)C(=O)N(Cc2cccnc2)C3=O)c(C)c1	.	.	.	.	.	.	/	/	/	/	/	/
Cc1c(N/C=C/C(=O)c2cccs2)c(=O)n(-c2ccccc2)n1C	.	.	.	.	.	.	/	/	/	/	/	/
O=C(O)c1cccc(NC(=S)NC(=O)c2ccc(-c3ccccc3)cc2)c1	-6.1	.	.	.	.	.	?	.	0.022	0.0057	0.013	?
Cc1nc2c(-c3ccccc3)c(C)[nH]n2c(=O)c1Cc1ccccc1	4.9	.	.	.	.	.	.	0.02	.	0.015	?	0.016
